# Results from ChEMBL document CHEMBL1124896, “Synthesis and antitumor activity of novel 4-demethoxyanthracyclines” (1990).
# Key:
# Assay type in all cases: functional, Mus musculus
# Details in all cases: route intraperitoneal
# [1] = test system: L1210 (1565); experiment: Antitumor activity against L-1210 leukemia cell line in BDF1 mice after injecting 0.5 mg/kg ip dose
# Outline: (§1)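 Female BDF1 mice received 10⁵ viable L-1210 ascites cells ip. Aqueous test compound was given ip starting the same day, daily five times a week for 4 weeks or until death, with five mice per dose. Read-out was T/C, the mean survival time of treated mice over untreated controls. Mice alive at 4 weeks were counted as long-term survivors.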
# [2] = test system: P388; experiment: Antitumor activity against P-388 leukemia cell line in BDF1 mice after injecting 8.0 mg/kg ip dose
# [3] = test system: P388; experiment: Antitumor activity against P-388 leukemia cell line in BDF1 mice after injecting 4 mg/kg ip dose
# [4] = test system: L1210 (1565); experiment: Antitumor activity against L-1210 leukemia cell line in BDF1 mice after injecting 0.25 mg/kg ip dose; outline: as §1
# [5] = test system: L1210 (1565); experiment: Antitumor activity against L-1210 leukemia cell line in BDF1 mice after injecting 16 mg/kg ip dose; outline: as §1
# [6] = test system: L1210 (1565); experiment: Antitumor activity against L-1210 leukemia cell line in BDF1 mice after injecting 0.125 mg/kg ip dose; outline: as §1
# [7] = test system: P388; experiment: Antitumor activity against P-388 leukemia cell line in BDF1 mice after injecting 0.38 mg/kg ip dose
# [8] = test system: L1210 (1565); experiment: Antitumor activity against L-1210 leukemia cell line in BDF1 mice after injecting 2 mg/kg ip dose; outline: as §1
# [9] = test system: L1210 (1565); experiment: Antitumor activity against L-1210 leukemia cell line in BDF1 mice after injecting 2.0 mg/kg ip dose; outline: as §1
# [10] = test system: P388; experiment: Antitumor activity against P-388 leukemia cell line in BDF1 mice after injecting 6.25 mg/kg ip dose
# [11] = test system: P388; experiment: Antitumor activity against P-388 leukemia cell line in BDF1 mice after injecting 2.4 mg/kg ip dose
# [12] = test system: L1210 (1565); experiment: Antitumor activity against L-1210 leukemia cell line in BDF1 mice after injecting 0.05 mg/kg ip dose; outline: as §1
# [13] = test system: P388; experiment: Antitumor activity against P-388 leukemia cell line in BDF1 mice after injecting 3.0 mg/kg ip dose
# [14] = test system: L1210 (1565); experiment: Antitumor activity against L-1210 leukemia cell line in BDF1 mice after injecting 8 mg/kg ip dose; outline: as §1
# [15] = test system: L1210 (1565); experiment: Antitumor activity against L-1210 leukemia cell line in BDF1 mice after injecting 4 mg/kg ip dose; outline: as §1
# [16] = test system: L1210 (1565); experiment: Antitumor activity against L-1210 leukemia cell line in BDF1 mice after injecting 0.1 mg/kg ip dose; outline: as §1
smiles,measurement,setting,value
COc1cccc2c1C(=O)c1c(O)c3c(c(O)c1C2=O)C[C@@](O)(C(C)=O)C[C@@H]3O[C@H]1C[C@H](N)[C@H](O)[C@H](C)O1 [DAUNORUBICIN],T/C,[1],290%
same,T/C,[2],143%
CC[C@@]1(O)Cc2c(O)c3c(c(O)c2[C@@H](O[C@H]2C[C@H](N)[C@@H](O)[C@H](C)O2)C1)C(=O)c1ccccc1C3=O.Cl,T/C,[3],184%
same,T/C,[1],460%
CC1OC(O[C@H]2C[C@](O)(CCO)Cc3c(O)c4c(c(O)c32)C(=O)c2ccccc2C4=O)CC(N)C1O.Cl (stereo not given in full),T/C,[4],450%
CC1OC(O[C@H]2C[C@](O)(C(=O)Nc3ccccc3)Cc3c(O)c4c(c(O)c32)C(=O)c2ccccc2C4=O)CC(N)C1O.Cl (stereo not given in full),T/C,[5],120%
C[C@@H]1OC(O[C@H]2C[C@](O)(CO)Cc3c(O)c4c(c(O)c32)C(=O)c2ccccc2C4=O)C[C@H](N)[C@H]1O.Cl (stereo not given in full),T/C,[6],340%
same,T/C,[7],174%
C[C@@H]1O[C@@H](O[C@H]2C[C@@](C)(O)Cc3c(O)c4c(c(O)c32)C(=O)c2ccccc2C4=O)C[C@@H](N)[C@H]1O.Cl,T/C,[8],470%
COC1C(N)CC(O[C@H]2C[C@](O)(CO)Cc3c(O)c4c(c(O)c32)C(=O)c2ccccc2C4=O)OC1C.Cl (stereo not given in full),T/C,[6],350%
CC1OC(O[C@H]2C[C@](O)(C(=O)N(C)c3ccccc3)Cc3c(O)c4c(c(O)c32)C(=O)c2ccccc2C4=O)CC(N)C1O.Cl (stereo not given in full),T/C,[5],120%
COc1cccc2c1C(=O)c1c(O)c3c(c(O)c1C2=O)C[C@@](O)(C(=O)CO)C[C@@H]3O[C@H]1C[C@H](N)[C@H](O)[C@H](C)O1 [DOXORUBICIN],T/C,[2],174%
same,T/C,[9],330%
COC1C(N)CC(O[C@H]2C[C@](O)(C(C)=O)Cc3c(O)c4c(c(O)c32)C(=O)c2ccccc2C4=O)OC1C.Cl (stereo not given in full),T/C,[4],230%
C[C@@H]1O[C@@H](O[C@H]2C[C@@](C)(O)Cc3c(O)c4c(c(O)c32)C(=O)c2ccccc2C4=O)C[C@@H](N)[C@@H]1O.Cl,T/C,[1],400%
same,T/C,[10],192%
CC(=O)[C@]1(O)Cc2c(O)c3c(c(O)c2[C@@H](O[C@H]2C[C@@H](N)[C@H](O)[C@H](C)O2)C1)C(=O)c1ccccc1C3=O.Cl,T/C,[11],174%
same,T/C,[12],230%
CC[C@@]1(O)Cc2c(O)c3c(c(O)c2[C@@H](O[C@H]2C[C@H](N)[C@H](O)[C@H](C)O2)C1)C(=O)c1ccccc1C3=O.Cl,T/C,[13],155%
same,T/C,[1],420%
CC(=O)[C@]1(O)Cc2c(O)c3c(c(O)c2[C@@H](O[C@H]2C[C@@H](N)[C@@H](O)[C@H](C)O2)C1)C(=O)c1ccccc1C3=O.Cl,T/C,[1],240%
CC1OC(O[C@H]2C[C@](O)(C(=O)NOCc3ccccc3)Cc3c(O)c4c(c(O)c32)C(=O)c2ccccc2C4=O)CC(N)C1O.Cl (stereo not given in full),T/C,[14],100%
C[C@@H]1O[C@@H](O[C@H]2C[C@](O)([C@@H](C)O)Cc3c(O)c4c(c(O)c32)C(=O)c2ccccc2C4=O)C[C@@H](N)[C@@H]1O.Cl,T/C,[6],250%
CC1OC(O[C@H]2C[C@](O)(C(=O)NCc3ccccc3)Cc3c(O)c4c(c(O)c32)C(=O)c2ccccc2C4=O)CC(N)C1O.Cl (stereo not given in full),T/C,[15],130%
C[C@@H]1O[C@@H](O[C@H]2C[C@](O)([C@H](C)O)Cc3c(O)c4c(c(O)c32)C(=O)c2ccccc2C4=O)C[C@@H](N)[C@@H]1O.Cl (stereo in doubt; 35),T/C,[6]; 0.125 mg/kg,270%
CC1CC(N)CC(O[C@H]2C[C@](O)(CO)Cc3c(O)c4c(c(O)c32)C(=O)c2ccccc2C4=O)O1.Cl (stereo not given in full),T/C,[6],280%
C[C@@H]1O[C@@H](O[C@H]2C[C@](O)([C@H](C)O)Cc3c(O)c4c(c(O)c32)C(=O)c2ccccc2C4=O)C[C@@H](N)[C@@H]1O.Cl (stereo in doubt; 25),T/C,[6]; 0.125 mg/kg,220%
C[C@@H]1O[C@@H](O[C@H]2C[C@](O)([C@H](C)O)Cc3c(O)c4c(c(O)c32)C(=O)c2ccccc2C4=O)C[C@@H](N)[C@@H]1O.Cl (stereo in doubt; 36),T/C,[6]; 0.125 mg/kg,360%
C[C@@H]1OC(O[C@H]2C[C@](O)(CO)Cc3c(O)c4c(c(O)c32)C(=O)c2ccccc2C4=O)C[C@H](N)[C@@H]1O.Cl (stereo not given in full),T/C,[16],230%
CCCNC(=O)[C@]1(O)Cc2c(O)c3c(c(O)c2[C@@H](OC2CC(N)C(O)C(C)O2)C1)C(=O)c1ccccc1C3=O.Cl (stereo not given in full),T/C,[8],120%
